Shown are actives, neighbours in structure and some others; about 1.5% of the full set was active somewhere.
Rpn11 block – Rpn11 (PSMD14) deubiquitinase inhibitors, primary screen, biochemical, fluorescence polarization, uHTS; 26S proteasome non-ATPase regulatory subunit 14 (Homo sapiens), O00487; human 26S proteasome, Ub4-pepOG fluorescence polarization; 20S core pre-blocked with epoxomicin; inhibition, % at 20 µM; actives 0.59% (n = 360,000);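 active means inhibition at 20 µM, scaled to each plate's controls, above about 33%, limit read from the data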
Target sequence (O00487 whole entry, looked up): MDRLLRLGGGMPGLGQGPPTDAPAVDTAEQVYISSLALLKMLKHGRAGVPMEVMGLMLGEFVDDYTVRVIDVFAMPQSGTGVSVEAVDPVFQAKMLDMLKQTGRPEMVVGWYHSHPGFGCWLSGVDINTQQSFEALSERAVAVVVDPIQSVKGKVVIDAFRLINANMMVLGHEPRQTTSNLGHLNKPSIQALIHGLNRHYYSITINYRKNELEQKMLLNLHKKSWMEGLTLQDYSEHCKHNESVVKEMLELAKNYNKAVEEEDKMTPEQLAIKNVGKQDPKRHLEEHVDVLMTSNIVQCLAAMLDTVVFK
CSN deneddyl inh – inhibitors of CSN-mediated cullin deneddylation, primary screen, biochemical, fluorescence polarization, uHTS; actives 0.38% (n = 360,000); Purified CSN, SCF-Nedd8-OG deneddylation; COP9 signalosome complex subunit 5 (Homo sapiens), Q92905; inhibition, % at 12.5 µM;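 active means pattern-corrected inhibition above about 35%, with an unprinted fluorescence ratio check between 0.5 and 1.5, limit read from the data, passing the limit was not always enough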;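 further: 0% = enzyme with substrate and 100% = substrate without enzyme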
Target sequence (Q92905 whole entry, looked up, one chain of several): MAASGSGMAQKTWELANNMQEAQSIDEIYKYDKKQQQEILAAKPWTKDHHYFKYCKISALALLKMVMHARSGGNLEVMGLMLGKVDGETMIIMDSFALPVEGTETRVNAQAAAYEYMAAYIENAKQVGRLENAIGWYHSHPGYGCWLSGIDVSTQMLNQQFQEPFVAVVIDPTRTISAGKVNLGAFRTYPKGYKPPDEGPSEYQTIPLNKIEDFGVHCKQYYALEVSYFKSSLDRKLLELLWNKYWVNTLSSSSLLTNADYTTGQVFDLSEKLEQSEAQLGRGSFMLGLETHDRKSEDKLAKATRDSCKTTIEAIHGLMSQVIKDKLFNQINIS
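Assay system: purified human Csn5 enzyme expressed in HEK293T cells; measure: % inhibition; also added: SCFSkp2-Nedd8OG substrate at 10 nM final; technique: fluorescence polarization; times: reaction 90 min, room temperature; medium: Tris buffer pH 7.5, NaCl, DTT, Tween-20, trehalose, ovalbumin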
TPT1 inhibitor – Candida albicans TPT1 enzyme inhibitors, primary screen, biochemical, fluorescence polarization. tRNA 2'-phosphotransferase TPT1 (Candida albicans SC5314). recombinant caTPT1, FP RNA substrate dephosphorylation. inhibition, % at 5 µM. actives 0.81% (n = 300,000). AID 1962, 2009;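 active means inhibition above the mean of all tested compounds plus 3 SD, set per screening campaign, cut at about 24% in these data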;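 further: plate controls were DMSO alone for no effect and ferristatin control at 100 nM for full effect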
HNF4A DNA FP – change in binding of human HNF4A to DNA, primary screen, biochemical, fluorescence polarization, FITC-DNA | Hepatocyte nuclear factor 4-alpha (Homo sapiens), P41235 | 1 h | activity change, % at 10 µM | actives 0.3% (n = 360,000); in the data active means activity change above about 30%, passing the limit was not always enough
Rpn11 inh conf – Rpn11 (PSMD14) deubiquitinase inhibitors, confirmation, biochemical, fluorescence polarization, single concentration; shares compounds with Rpn11 block; purified human 26S proteasome, Ub4-pepOG fluorescence polarization; proteasome pretreated with epoxomicin; inhibition, % at 20 µM; actives 29% (n = 1,900)
MMP-2 inh – MMP-2 enzyme inhibition, confirmation, counter-screen for RPN11 inhibitor project, biochemical, fluorescence, single concentration | shares compounds with Rpn11 block | recombinant MMP-2, FRET peptide cleavage fluorescence | inhibition, % at 20 µM | actives 4% (n = 1,900);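 further: human MMP-2 activated beforehand with APMA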
Thrombin inh – bovine thrombin protease inhibition, confirmation, counter-screen for Rpn11 inhibitor project, biochemical, fluorescence polarization, single concentration; shares compounds with Rpn11 block; bovine thrombin cleavage of Ub4-pepOG; inhibition, % at 20 µM; actives 13% (n = 1,900); AID 602333, 2012;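 active means mean inhibition at least 40% at 20 µM, or signal 3 deviations below plate average, so some actives read negative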;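 further: plate controls were thrombin with DMSO for no effect and buffer wells lacking thrombin for full effect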
* hit, by the source's call. Unless noted, no stated cut-off is given here; in the data, active means inhibition above about 40%; inactive means the rest.

How did N/C(=N\OC(=O)c1cccc2ccccc12)c1cccc([N+](=O)[O-])c1 do in these assays?
Rpn11 block: 81*; CSN deneddyl inh: 13; TPT1 inhibitor: -5; HNF4A DNA FP: 10; Rpn11 inh conf: 13; MMP-2 inh: 32; Thrombin inh: -6

Results for CN1CCc2c(sc(N)c2C(N)=O)C1 ?
Rpn11 block: -27; CSN deneddyl inh: -5; TPT1 inhibitor: -15; HNF4A DNA FP: 2

Results for CCOc1ccc(N2C(=O)/C(=C\c3ccc(O)c(OC)c3)S(=O)(=O)C2c2cccc([N+](=O)[O-])c2)cc1 (centres undefined) ?
Rpn11 block: 57*; CSN deneddyl inh: 18; TPT1 inhibitor: -2; HNF4A DNA FP: 6; Rpn11 inh conf: 14; MMP-2 inh: 5; Thrombin inh: -1

Results for CC1CCCC(NC(=O)CCS(=O)(=O)c2cc3c(cc2Cl)NC(=O)CO3)C1C (centres undefined) ?
Rpn11 block: 44*; CSN deneddyl inh: 4; TPT1 inhibitor: -5; HNF4A DNA FP: -3; Rpn11 inh conf: -11; MMP-2 inh: -7; Thrombin inh: -16

What do the screens show for `O=C(NC1CCCC1)C1c2ccccc2OCC(=O)N1CCCN1CCOCC1` (centres undefined)?
CSN deneddyl inh: 16; HNF4A DNA FP: 0

What do the screens show for `COc1ccc2nc(N3C(=O)CNC3=S)sc2c1`?
Rpn11 block: 9; CSN deneddyl inh: 4; TPT1 inhibitor: 4; HNF4A DNA FP: 3

What do the screens show for `COc1ccc(C2=NC(=O)NC2c2ccc(OC)cc2)cc1` (centres undefined)?
Rpn11 block: 39*; CSN deneddyl inh: 3; TPT1 inhibitor: -2; HNF4A DNA FP: 3; Rpn11 inh conf: 9; MMP-2 inh: -14; Thrombin inh: -6

What do the screens show for `COc1cc(C(=O)Nc2nnc(-c3sccc3C)s2)cc(OC)c1OC`?
Rpn11 block: 174*; CSN deneddyl inh: 59*; TPT1 inhibitor: 1; HNF4A DNA FP: 7; Rpn11 inh conf: 31; MMP-2 inh: -52; Thrombin inh: 64*

Results for COc1ccc(OC)c(N=C(C)C2=C(O)COC2=O)c1 ?
Rpn11 block: 108*; CSN deneddyl inh: 2; TPT1 inhibitor: -7; HNF4A DNA FP: 22; Rpn11 inh conf: -13; MMP-2 inh: -56; Thrombin inh: -9

What do the screens show for `Cc1ccc(/C=C2\SC(=S)N(CCCC(=O)NNC(=O)c3ccccc3O)C2=O)cc1`?
Rpn11 block: 42*; CSN deneddyl inh: 4; TPT1 inhibitor: 3; HNF4A DNA FP: 10; Rpn11 inh conf: 43*; MMP-2 inh: -32; Thrombin inh: -22

What do the screens show for `Cc1ccnc(NS(=O)(=O)c2ccc(NC(=O)c3cc(-c4ccc(Br)cc4)nc4ccccc34)cc2)n1`?
Rpn11 block: 38*; CSN deneddyl inh: 1; TPT1 inhibitor: 3; HNF4A DNA FP: 3; Rpn11 inh conf: 18; MMP-2 inh: 10; Thrombin inh: 8

Results for COc1ccc(Cl)cc1C1=NOC2(CCC2)C(=O)N1Cc1ccc(NC(C)=O)cc1 ?
Rpn11 block: 4; CSN deneddyl inh: 3; HNF4A DNA FP: -1

How did OC(COCc1ccccc1)CN1CCN(c2ccccc2)CC1 (centres undefined) do in these assays?
Rpn11 block: 7; CSN deneddyl inh: -2; TPT1 inhibitor: 2; HNF4A DNA FP: 3

How did Cc1ccc(C2CC(=O)C=C(Nc3ccc(Cl)cc3)C2)cc1 (centres undefined) do in these assays?
Rpn11 block: 85*; CSN deneddyl inh: 3; TPT1 inhibitor: -5; HNF4A DNA FP: 35*; Rpn11 inh conf: -6; MMP-2 inh: -65; Thrombin inh: -15

What do the screens show for `O=[N+]([O-])c1cc2c(cc1Br)-c1ccccc1C2`?
Rpn11 block: 1; CSN deneddyl inh: -3; HNF4A DNA FP: 1

How did CCC(C)Sc1cc(-c2nc3cc(C)ccn3c2NC2CCCCC2)ccc1OC (centres undefined) do in these assays?
Rpn11 block: 85*; CSN deneddyl inh: 29; HNF4A DNA FP: 31; Rpn11 inh conf: 8; MMP-2 inh: -29; Thrombin inh: 0

Results for CC(C)(C)OC(=O)[C@H](Cc1ccccc1)NC(=O)c1ncn2c1c(=O)[nH]c1ccc(Br)cc12 ?
Rpn11 block: 83*; CSN deneddyl inh: 11; HNF4A DNA FP: -1; Rpn11 inh conf: -5; MMP-2 inh: -33; Thrombin inh: -14

How did COc1ccccc1NS(=O)(=O)c1ccc(C(=O)NCC(c2cccs2)N2CCOCC2)cc1 (centres undefined) do in these assays?
Rpn11 block: 6; CSN deneddyl inh: 2; HNF4A DNA FP: 0

What do the screens show for `CC(=O)Nc1cnc(-c2ccc3c(c2)OCO3)cn1`?
Rpn11 block: 9; CSN deneddyl inh: 3; HNF4A DNA FP: 4

How did CC(=O)Nc1ccc2c(c1)nc1n2CCOC1 do in these assays?
Rpn11 block: -6; CSN deneddyl inh: -7; TPT1 inhibitor: 6; HNF4A DNA FP: 1

What do the screens show for `CSc1nc(N)nc(SCC(=O)CC(=O)OC(C)C)c1C#N`?
Rpn11 block: 78*; CSN deneddyl inh: 9; TPT1 inhibitor: -1; HNF4A DNA FP: 3; Rpn11 inh conf: -3; MMP-2 inh: -22; Thrombin inh: -17

How did C/C(=N/NC(=O)c1ccc(Br)o1)c1cccc(NC(=O)c2ccc(F)cc2)c1 do in these assays?
Rpn11 block: 0; CSN deneddyl inh: -1; TPT1 inhibitor: -3; HNF4A DNA FP: -4

Results for CC(Sc1ncnc2sc(-c3ccccc3)cc12)C(=O)NCC1CCCO1 (centres undefined) ?
Rpn11 block: -2; CSN deneddyl inh: 4; TPT1 inhibitor: 0; HNF4A DNA FP: -3

How did Nc1nc(-c2ccccc2)c(CCCNc2ccccc2)c(=O)[nH]1 do in these assays?
Rpn11 block: 4; CSN deneddyl inh: 0; HNF4A DNA FP: 1

What do the screens show for `CCOc1ccccc1C(=O)NCc1ccc2c(c1)OCO2`?
Rpn11 block: -1; CSN deneddyl inh: -9; TPT1 inhibitor: -3; HNF4A DNA FP: 1

High-throughput results deposited in PubChem BioAssay by several laboratories.
